Here are results for 21 molecules from ChEMBL document CHEMBL1773037, “Evaluation of superior BACE1 cleavage sequences containing unnatural amino acids” (Bioorg Med Chem, 2011).

Assay [1] deals with Beta-secretase 1 (Homo sapiens) (UniProt P56817). In words: Activity of recombinant BACE assessed as retention time of substrate by HPLC method.
Assay [2] has the same target. In words: Activity of recombinant BACE assessed as substrate cleavage at 300 uM after 3 hrs by HPLC analysis. In outline:
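Individually synthesized, purified substrates at 300 µM in 40 mM AcONa buffer, pH 4.5, 37 °C. rBACE1 used at 60 nM (P1, P4 substrates), 30 nM (P2, P3 substrates) or 10 nM (P1' substrates and the dodecapeptide). Aliquots taken at 0, 1 and 3 h, quenched with 7 M GuHCl, and the decrease in each substrate peak monitored by HPLC.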

Active and inactive are the calls of the source. No cut-off for these calls is given here. Starred links: 1 amine or outer side, 2 acyl side, 3 side chain; linkers in the order of their positions; H or OH if unused. Non-standard residues stand in square brackets, D forms with d. Residues, ends and D or L forms follow the SMILES beside them. X1 = O=C(O)[C@@H]1Cc2ccccc2CN1[C@H](N[*:1])C(=O)[*:2]; 2Thi = N[C@@H](Cc1cccs1)C(=O)O; Cha = N[C@@H](CC1CCCCC1)C(=O)O; Cit = NC(=O)NCCC[C@H](N)C(=O)O; Phg = N[C@H](C(=O)O)c1ccccc1; Tle = CC(C)(C)[C@H](N)C(=O)O; Nva = CCC[C@H](N)C(=O)O; Abu = CC[C@H](N)C(=O)O

Sequence of Beta-secretase 1 (Homo sapiens) (P56817 whole entry): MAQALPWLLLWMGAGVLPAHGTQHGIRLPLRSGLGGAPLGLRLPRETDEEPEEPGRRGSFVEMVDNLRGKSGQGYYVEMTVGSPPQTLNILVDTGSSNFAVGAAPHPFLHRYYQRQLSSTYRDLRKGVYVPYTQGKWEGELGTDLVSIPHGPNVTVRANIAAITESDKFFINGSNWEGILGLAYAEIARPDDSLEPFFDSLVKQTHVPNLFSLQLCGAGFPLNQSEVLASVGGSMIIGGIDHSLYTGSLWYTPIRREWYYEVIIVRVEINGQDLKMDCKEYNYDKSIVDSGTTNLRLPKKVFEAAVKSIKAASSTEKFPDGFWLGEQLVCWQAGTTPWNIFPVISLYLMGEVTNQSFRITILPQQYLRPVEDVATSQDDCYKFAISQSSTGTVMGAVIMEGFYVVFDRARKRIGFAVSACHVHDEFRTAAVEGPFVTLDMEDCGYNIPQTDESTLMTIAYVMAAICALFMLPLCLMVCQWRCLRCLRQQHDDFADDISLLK

Consider `CC[C@H](C)[C@H](N)C(=O)N[C@@H](CO)C(=O)N[C@@H](CCC(=O)O)C(=O)N[C@H](C(=O)N[C@@H](CC(N)=O)C(=O)N[C@@H](CC(C)C)C(=O)N[C@@H](CC(=O)O)C(=O)N[C@@H](C)C(=O)N[C@@H](CCC(=O)O)C(=O)N[C@@H](Cc1ccccc1)C(=O)N[C@@H](CCCNC(=N)N)C(=O)N[C@@H](Cc1cnc[nH]1)C(N)=O)[C@@H](C)CC` (H-ISEINLDAEFRH-NH2), for which the retention time in assay [1] is 0.517 h. Moreover, the outcome in assay [2] was Active.
In the same order, the values of `CC[C@H](C)[C@H](N)C(=O)N[C@@H](CO)C(=O)N[C@@H](CCC(=O)O)C(=O)N[C@H](C(=O)N[C@@H](CC(=O)O)C(=O)N[C@@H](CC(C)C)C(=O)N[C@@H](CC(=O)O)C(=O)N[C@@H](C)C(=O)N[C@@H](CCC(=O)O)C(=O)N[C@@H](Cc1ccccc1)C(=O)N[C@@H](CCCNC(=N)N)C(=O)N[C@@H](Cc1cnc[nH]1)C(N)=O)C(C)C` (H-ISEVDLDAEFRH-NH2) are 0.49 h and “Active”.
In the same order, the values of `CC[C@H](C)[C@H](N)C(=O)N[C@@H](CO)C(=O)N[C@@H](CCC(=O)O)C(=O)N[C@H](C(=O)N[C@@H](CCSC)C(=O)N[C@@H](CC(C)C)C(=O)N[C@@H](CC(=O)O)C(=O)N[C@@H](C)C(=O)N[C@@H](CCC(=O)O)C(=O)N[C@@H](Cc1ccccc1)C(=O)N[C@@H](CCCNC(=N)N)C(=O)N[C@@H](Cc1cnc[nH]1)C(N)=O)C(C)C` (H-ISEVMLDAEFRH-NH2) are 0.521 h and “Active”.
As for `CC[C@H](C)[C@H](N)C(=O)N[C@@H](CO)C(=O)N[C@@H](CCC(=O)O)C(=O)N[C@H](C(=O)N[C@@H](CC(N)=O)C(=O)N[C@@H](CC(=O)O)C(=O)N[C@@H](CC(=O)O)C(=O)N[C@@H](C)C(=O)N[C@@H](CCC(=O)O)C(=O)N[C@@H](Cc1ccccc1)C(=O)N[C@@H](CCCNC(=N)N)C(=O)N[C@@H](Cc1cnc[nH]1)C(N)=O)C(C)C` (H-ISEVNDDAEFRH-NH2), the result in assay [2] was Active.
As for `CC[C@H](C)[C@H](N)C(=O)N[C@@H](CO)C(=O)N[C@@H](CCC(=O)O)C(=O)N[C@H](C(=O)N[C@@H](CC(N)=O)C(=O)N[C@@H](Cc1ccccc1)C(=O)N[C@@H](CC(=O)O)C(=O)N[C@@H](C)C(=O)N[C@@H](CCC(=O)O)C(=O)N[C@@H](Cc1ccccc1)C(=O)N[C@@H](CCCNC(=N)N)C(=O)N[C@@H](Cc1cnc[nH]1)C(N)=O)C(C)C` (H-ISEVNFDAEFRH-NH2), in assay [1], the retention time stood at 0.502 h. Further, in assay [2], the Activity is 50%.
With `CC[C@H](C)[C@H](N)C(=O)N[C@@H](CO)C(=O)N[C@@H](CCC(=O)O)C(=O)N[C@H](C(=O)N[C@@H](CC(N)=O)C(=O)N[C@@H](CC(C)C)C(=O)N[C@@H](CCSC)C(=O)N[C@@H](C)C(=O)N[C@@H](CCC(=O)O)C(=O)N[C@@H](Cc1ccccc1)C(=O)N[C@@H](CCCNC(=N)N)C(=O)N[C@@H](Cc1cnc[nH]1)C(N)=O)C(C)C` (H-ISEVNLMAEFRH-NH2), in assay [1], the retention time came out at 0.622 h. The result in assay [2] was Active.
Regarding `CC[C@H](NC(=O)[C@H](CC(C)C)NC(=O)[C@H](CC(N)=O)NC(=O)[C@@H](NC(=O)[C@H](CCC(=O)O)NC(=O)[C@H](CO)NC(=O)[C@@H](N)[C@@H](C)CC)C(C)C)C(=O)N[C@@H](C)C(=O)N[C@@H](CCC(=O)O)C(=O)N[C@@H](Cc1ccccc1)C(=O)N[C@@H](CCCNC(=N)N)C(=O)N[C@@H](Cc1cnc[nH]1)C(N)=O` (H-ISEVNL[Abu]AEFRH-NH2), the retention time in assay [1] is 0.585 h. Moreover, in assay [2], the result was Active.
In the same order, the values of `CCC[C@H](NC(=O)[C@H](CC(C)C)NC(=O)[C@H](CC(N)=O)NC(=O)[C@@H](NC(=O)[C@H](CCC(=O)O)NC(=O)[C@H](CO)NC(=O)[C@@H](N)[C@@H](C)CC)C(C)C)C(=O)N[C@@H](C)C(=O)N[C@@H](CCC(=O)O)C(=O)N[C@@H](Cc1ccccc1)C(=O)N[C@@H](CCCNC(=N)N)C(=O)N[C@@H](Cc1cnc[nH]1)C(N)=O` (H-ISEVNL[Nva]AEFRH-NH2) are 0.622 h and “Active”.
With `CC[C@H](C)[C@H](N)C(=O)N[C@@H](CO)C(=O)N[C@@H](CCC(=O)O)C(=O)N[C@H](C(=O)N[C@@H](CC(N)=O)C(=O)N[C@@H](CCSC)C(=O)N[C@@H](CC(=O)O)C(=O)N[C@@H](C)C(=O)N[C@@H](CCC(=O)O)C(=O)N[C@@H](Cc1ccccc1)C(=O)N[C@@H](CCCNC(=N)N)C(=O)N[C@@H](Cc1cnc[nH]1)C(N)=O)C(C)C` (H-ISEVNMDAEFRH-NH2), the outcome in assay [2] was Active.
For `CC[C@H](C)[C@H](N)C(=O)N[C@@H](CO)C(=O)N[C@@H](CCC(=O)O)C(=O)N[C@@H](CCCNC(N)=O)C(=O)N[C@@H](CC(N)=O)C(=O)N[C@@H](CC(C)C)C(=O)N[C@@H](CC(=O)O)C(=O)N[C@@H](C)C(=O)N[C@@H](CCC(=O)O)C(=O)N[C@@H](Cc1ccccc1)C(=O)N[C@@H](CCCNC(=N)N)C(=O)N[C@@H](Cc1cnc[nH]1)C(N)=O` (H-ISE[Cit]NLDAEFRH-NH2), the retention time in assay [1] turned out to be 0.438 h.
The same measure, in the same setting: the value for `CC[C@H](C)[C@H](N)C(=O)N[C@@H](CO)C(=O)N[C@@H](CCC(=O)O)C(=O)N[C@H](C(=O)N[C@@H](CC(N)=O)C(=O)N[C@@H](CC(C)C)C(=O)N[C@@H](CC(=O)O)C(=O)N[C@@H](C)C(=O)N[C@@H](CCC(=O)O)C(=O)N[C@@H](Cc1ccccc1)C(=O)N[C@@H](CCCNC(=N)N)C(=O)N[C@@H](Cc1cnc[nH]1)C(N)=O)c1ccccc1` (H-ISE[Phg]NLDAEFRH-NH2) was 0.514 h.
Turning to `CC[C@H](C)[C@H](N)C(=O)N[C@@H](CO)C(=O)N[C@@H](CCC(=O)O)C(=O)N[C@H](C(=O)N[C@@H](CC(N)=O)C(=O)N[C@@H](CC(C)C)C(=O)N[C@@H](CC(=O)O)C(=O)N[C@@H](C)C(=O)N[C@@H](CCC(=O)O)C(=O)N[C@@H](Cc1ccccc1)C(=O)N[C@@H](CCCNC(=N)N)C(=O)N[C@@H](Cc1cnc[nH]1)C(N)=O)C(C)(C)C` (H-ISE[Tle]NLDAEFRH-NH2), the retention time in assay [1] was determined as 0.517 h.
In the case of `CC[C@H](C)[C@H](N)C(=O)N[C@@H](CO)C(=O)N[C@@H](CCC(=O)O)C(=O)N[C@H](C(=O)N[C@@H](CC(N)=O)C(=O)N[C@@H](CC(C)C)C(=O)N[C@@H](CC(=O)O)C(=O)N[C@@H](C)C(=O)N[C@@H](CCC(=O)O)C(=O)N[C@@H](Cc1ccccc1)C(=O)N[C@@H](CCCNC(=N)N)C(=O)N[C@@H](Cc1cnc[nH]1)C(N)=O)N1Cc2ccccc2C[C@H]1C(=O)O` (H-ISE[X1]NLDAEFRH-NH2), the retention time in assay [1] was determined as 0.599 h.
For the molecule `CC[C@H](C)[C@H](N)C(=O)N[C@@H](CO)C(=O)N[C@@H](CCC(N)=O)C(=O)N[C@H](C(=O)N[C@@H](CC(N)=O)C(=O)N[C@@H](CC(C)C)C(=O)N[C@@H](CC(=O)O)C(=O)N[C@@H](C)C(=O)N[C@@H](CCC(=O)O)C(=O)N[C@@H](Cc1ccccc1)C(=O)N[C@@H](CCCNC(=N)N)C(=O)N[C@@H](Cc1cnc[nH]1)C(N)=O)C(C)C` (H-ISQVNLDAEFRH-NH2), the retention time in assay [1] came to 0.469 h.
For the molecule `CC[C@H](C)[C@H](N)C(=O)N[C@@H](CO)C(=O)N[C@@H](Cc1cccs1)C(=O)N[C@H](C(=O)N[C@@H](CC(N)=O)C(=O)N[C@@H](CC(C)C)C(=O)N[C@@H](CC(=O)O)C(=O)N[C@@H](C)C(=O)N[C@@H](CCC(=O)O)C(=O)N[C@@H](Cc1ccccc1)C(=O)N[C@@H](CCCNC(=N)N)C(=O)N[C@@H](Cc1cnc[nH]1)C(N)=O)C(C)C` (H-IS[2Thi]VNLDAEFRH-NH2), the retention time in assay [1] stood at 0.591 h.
The same measure, in the same setting: in the case of `CC[C@H](NC(=O)[C@H](CO)NC(=O)[C@@H](N)[C@@H](C)CC)C(=O)N[C@H](C(=O)N[C@@H](CC(N)=O)C(=O)N[C@@H](CC(C)C)C(=O)N[C@@H](CC(=O)O)C(=O)N[C@@H](C)C(=O)N[C@@H](CCC(=O)O)C(=O)N[C@@H](Cc1ccccc1)C(=O)N[C@@H](CCCNC(=N)N)C(=O)N[C@@H](Cc1cnc[nH]1)C(N)=O)C(C)C` (H-IS[Abu]VNLDAEFRH-NH2) it was 0.528 h.
In the case of `CC[C@H](C)[C@H](N)C(=O)N[C@@H](CO)C(=O)N[C@@H](CC1CCCCC1)C(=O)N[C@H](C(=O)N[C@@H](CC(N)=O)C(=O)N[C@@H](CC(C)C)C(=O)N[C@@H](CC(=O)O)C(=O)N[C@@H](C)C(=O)N[C@@H](CCC(=O)O)C(=O)N[C@@H](Cc1ccccc1)C(=O)N[C@@H](CCCNC(=N)N)C(=O)N[C@@H](Cc1cnc[nH]1)C(N)=O)C(C)C` (H-IS[Cha]VNLDAEFRH-NH2), the retention time in assay [1] was determined as 0.689 h.
For `CCC[C@H](NC(=O)[C@H](CO)NC(=O)[C@@H](N)[C@@H](C)CC)C(=O)N[C@H](C(=O)N[C@@H](CC(N)=O)C(=O)N[C@@H](CC(C)C)C(=O)N[C@@H](CC(=O)O)C(=O)N[C@@H](C)C(=O)N[C@@H](CCC(=O)O)C(=O)N[C@@H](Cc1ccccc1)C(=O)N[C@@H](CCCNC(=N)N)C(=O)N[C@@H](Cc1cnc[nH]1)C(N)=O)C(C)C` (H-IS[Nva]VNLDAEFRH-NH2), the retention time in assay [1] was 0.567 h.
Turning to `CC[C@H](C)[C@H](N)C(=O)N[C@@H](CO)C(=O)N[C@H](C(=O)N[C@H](C(=O)N[C@@H](CC(N)=O)C(=O)N[C@@H](CC(C)C)C(=O)N[C@@H](CC(=O)O)C(=O)N[C@@H](C)C(=O)N[C@@H](CCC(=O)O)C(=O)N[C@@H](Cc1ccccc1)C(=O)N[C@@H](CCCNC(=N)N)C(=O)N[C@@H](Cc1cnc[nH]1)C(N)=O)C(C)C)C(C)(C)C` (H-IS[Tle]VNLDAEFRH-NH2), the retention time in assay [1] is 0.588 h.
Regarding `CC[C@H](C)[C@H](N)C(=O)N[C@@H](CO)C(=O)N[C@H](C(=O)N[C@H](C(=O)N[C@@H](CC(N)=O)C(=O)N[C@@H](CC(C)C)C(=O)N[C@@H](CC(=O)O)C(=O)N[C@@H](C)C(=O)N[C@@H](CCC(=O)O)C(=O)N[C@@H](Cc1ccccc1)C(=O)N[C@@H](CCCNC(=N)N)C(=O)N[C@@H](Cc1cnc[nH]1)C(N)=O)C(C)C)N1Cc2ccccc2C[C@H]1C(=O)O` (H-IS[X1]VNLDAEFRH-NH2), the retention time in assay [1] was 0.628 h.
Regarding `CCC[C@H](N)C(=O)N[C@@H](C)C(=O)N[C@@H](CCC(=O)O)C(=O)N[C@@H](Cc1ccccc1)C(=O)N[C@@H](CCCNC(=N)N)C(=O)N[C@@H](Cc1cnc[nH]1)C(N)=O` (H-[Nva]AEFRH-NH2), the retention time in assay [1] was determined as 0.269 h.
